Our source for the yeast fitness values is the RNAGym collection of RNA variant scans (doi:10.1126/science.aae0568).

The chains are these.
B1: tRNA (parent)
chain: GUUCCGUUGGCGUAAUGGUAACGCGUCUCCCUCCUAAGGAGAAGACUGCGGGUUCGAGUCCCGUACGGAACG

Fewer inactive variants are shown than the library holds.

Variants of B1 are the subject of the data set. Kind of data set: yeast fitness relative to wild type (ratio to wild type); higher = fitter; tRNA-Arg(CCU), competitive growth, 37 C, YPD. Summed up:
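Amplicons of the tRNA-Arg(CCU) gene were sequenced, 100-nucleotide paired-end, from the start population and from each end population of a pooled yeast competition. The competition, in six parallel replicates, lasted 24 hours in YPD at 37°C. Fitness relative to wild type was calculated from changes in genotype frequencies. Genotypes had to have ≥ 100 starting reads, and estimates < 0.5 were set to 0.5.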
Take A14G G18C C24G U28C C30U G48C U53A: the yeast fitness turned out to be 0.665.
As to A14G A15C C46A, the yeast fitness amounted to 0.578.
Consider A20U C33A C55U C61A, for which the yeast fitness is ≤ 0.5.
Take U2A U7C G25A A36C C60A C62G: the yeast fitness is 0.524.
With G50A A70G, the yeast fitness is 1.06.
As for G52A G56C A65U, the figure is ≤ 0.5; as for A57C A70C, 0.676; as for C4G U13C A70G, 0.618.
Take C5G C22U C27U A36G A69C: the yeast fitness was ≤ 0.5.
Take U3G G10C C46U G48A: the yeast fitness was ≤ 0.5.
As to A15C C31U C55G, the yeast fitness is ≤ 0.5.
As to C29U C31U G67U, the yeast fitness turned out to be 0.593.
In the case of C5U U7C C30G A42C G52A C55U C66U, the yeast fitness was ≤ 0.5.
With G6A G63A, the yeast fitness was found to be 0.883.
Take U19C U35A G38A A42G A69G A70G: the yeast fitness is ≤ 0.5.
As for A37U U47C G51C G63C, the yeast fitness is 0.507.
Consider C24A A42U, for which the yeast fitness came to 0.659.
The figure for A14U C66A is 0.508; for G9C U32A it is 0.648; for U16C C61G it is 0.63.
As to G25C C62G C66G G67U, the yeast fitness is ≤ 0.5.
U8G A45U: the yeast fitness is 0.648.
In the case of U19C G38C G44C C46A G68C, the yeast fitness is ≤ 0.5.
On to U35A A57C, for which the yeast fitness is ≤ 0.5.
For U16A U28C G38C G39A, the yeast fitness is ≤ 0.5.
As for C24G C29G U32A G52C, the yeast fitness was ≤ 0.5.
Take C11A C29A C46A A70G: the yeast fitness worked out at 0.541.
As for U7A A20G C31U A57C A65U, the yeast fitness was ≤ 0.5.
As for C4U C33G U47G, the figure is 0.591; as for A45G G50C, 0.637.
Turning to U7C U16G U28A, the yeast fitness is ≤ 0.5.
In the case of C30G U64C, the yeast fitness came to 0.626.
Regarding U7A C33G, the yeast fitness is 0.59.
As for C5U U28C C29G C49U, the yeast fitness was ≤ 0.5.
U54G A65G G68U A70C: the yeast fitness is ≤ 0.5.
For the variant C27G A43G C49U, the yeast fitness came out at 0.59.
With U2C C55G, the yeast fitness turned out to be 0.583.
Consider G10A C31A U32C G41C, for which the yeast fitness is ≤ 0.5.
U7G A21C A42U C66U: the yeast fitness is ≤ 0.5.
As for A15U G56C, the yeast fitness turned out to be 0.549.
The figure for C27G G39C is 0.585; for A36G C55A G67C it is ≤ 0.5; for U2A U8G C33G G38A it is ≤ 0.5.
As for A15G C31U A45U, the figure is 0.668.
On to U2C C5A C46U, for which the yeast fitness amounted to 0.591.
As for U7A G38A A43U, the yeast fitness turned out to be 0.53.
G52A C55G: the yeast fitness was determined as 0.561.
In the case of G25C C31U U32A C49G C60U, the yeast fitness was ≤ 0.5.
In the case of C31U C60G G67A, the yeast fitness was ≤ 0.5.
In the case of G17A U19A G23A C34U, the yeast fitness is ≤ 0.5.
Take U2C A21U U32A A40C G56C: the yeast fitness is ≤ 0.5.
Turning to A20U C46U A69C, the yeast fitness worked out at 0.744.
As for C5A G6A, the figure is 0.808; as for G23A C31A G50C C55G, 0.548; as for C11G C22U A40G C60G G63C, ≤ 0.5.
Turning to C5U G9A C62U, the yeast fitness came out at 0.995.
The figure for C5U U7C C30G A42C is 0.565.
As for C46G C49U, the figure is 0.981; as for C4U C46G C55U, 0.576.
As for U53C A57U U59A C66U, the figure is 0.535; as for A21G G52C, 0.639; as for U2A U8A C11G U54A, ≤ 0.5.
In the case of C27G A37G A70C, the yeast fitness was found to be 0.533.
The figure for A15G A37G C66U G67A is ≤ 0.5; for G18A C31G A40G G52C it is ≤ 0.5; for U3C G9A A57G A65U it is ≤ 0.5.
Regarding A14G A36G G51C U59G, the yeast fitness was ≤ 0.5.
As for A15U C22A G23A C24A C46A A70G, the yeast fitness is ≤ 0.5.
On to U8C A37G G39C, for which the yeast fitness was ≤ 0.5.
Regarding U26G A42C, the yeast fitness was determined as 1.03.
Regarding A20G G23A C24G C60G, the yeast fitness was ≤ 0.5.
The figure for A14G C31G A45G G56U is ≤ 0.5; for U2A C33G A36C it is ≤ 0.5.
With U13A U64C, the yeast fitness was determined as 0.922.
For the variant U3C C11G G41C, the yeast fitness is ≤ 0.5.
A36G C62A G63C: the yeast fitness was ≤ 0.5.
As for A21U C34G G39A C55U C61G, the yeast fitness was ≤ 0.5.
As for A14U U19A G23A A43C U47C A57C, the figure is ≤ 0.5; as for U26G G44C G58A G68C, 0.529.
Consider C5A G9A C29U, for which the yeast fitness came to 0.547.
On to C29U C34G A36C, for which the yeast fitness was ≤ 0.5.
Take U2A C22G G25C C61U: the yeast fitness is ≤ 0.5.
As for G6C G58C C61A, the yeast fitness amounted to 0.528.
For the variant C55A G67C, the yeast fitness was determined as 0.686.
Turning to U16A A21C A37C G68A, the yeast fitness was 0.551.
In the case of C4A C31U C61U, the yeast fitness is ≤ 0.5.
For the variant C24G C34G G48A U54A G63C, the yeast fitness is ≤ 0.5.
Take U19G C27U A37G U47C: the yeast fitness is ≤ 0.5.
Take G17A C30U C49U C66U A69C: the yeast fitness was ≤ 0.5.
Take C24G C33U A37U C55A G68C: the yeast fitness is ≤ 0.5.
For the variant C24U C31G G44A, the yeast fitness came to 0.508.
C5A U47A C55A G68A: the yeast fitness is ≤ 0.5.
As for C5G U35G A37G, the figure is 0.536; as for U2C C11G U19G, ≤ 0.5; as for A14C G56A A69C, 0.578.
Consider U2C U16C A36G, for which the yeast fitness is ≤ 0.5.
As to U3C G41A, the yeast fitness was found to be 0.879.
Regarding A14G A15G G68C, the yeast fitness was 0.537.
For the variant U2C C30U C33U G63C, the yeast fitness was ≤ 0.5.
The figure for C34A A42C A45U A65U is ≤ 0.5; for G17U U28A C29G C33U C34G A42U it is ≤ 0.5.
As to G10C A20G C66U, the yeast fitness is ≤ 0.5.
As for A57G A65U, the figure is 0.699; as for G6A G17A C31A C33G G38A, ≤ 0.5; as for C4U C46G G51A G52A, ≤ 0.5.
On to G6A A37U, for which the yeast fitness was 0.64.
As to U3C U19A, the yeast fitness came out at 1.03.
For the variant A45U C46G G52A, the yeast fitness is 0.578.
The figure for G39C A65G is 0.754.
Consider G25A A43G, for which the yeast fitness came out at 0.949.
U3C A14G U19A: the yeast fitness is 0.761.
Consider A37G A42G, for which the yeast fitness is 0.838.
A15G C27A G51C: the yeast fitness is ≤ 0.5.
U7G C27G U28G G67A: the yeast fitness is 0.547.
The figure for U8A A37G A42U U54C is ≤ 0.5.
In the case of C5A A42G C49G U54C G63C A70U, the yeast fitness is ≤ 0.5.
The figure for A20G C60A A70U is 0.605.
As for G12C C22G, the figure is 1.03; as for A15C C27U A40G G52A A57U, 0.692.
For the variant U3G C31A, the yeast fitness came to 0.747.
For the variant C11A A21C C31A C55G, the yeast fitness was ≤ 0.5.
A21C A65C: the yeast fitness was found to be 0.677.
As to G23A A37G G68A, the yeast fitness was found to be 0.682.
Consider C4A C24U C29U U32C U54C, for which the yeast fitness was ≤ 0.5.
In the case of U16G C29G C62G, the yeast fitness was ≤ 0.5.
Take U8C A14U C49A: the yeast fitness is ≤ 0.5.
The figure for U7A U28C C62G is ≤ 0.5; for C5G A21G C22U it is 0.689.
A21C C24U U32A A65C: the yeast fitness was ≤ 0.5.
In the case of C11U G17C A21C C24A G41A C46G C61A, the yeast fitness is ≤ 0.5.
In the case of C4A G6A U64A, the yeast fitness was ≤ 0.5.
For the variant G6A U16G A37C A57C C60A, the yeast fitness is ≤ 0.5.
On to A20G A37G, for which the yeast fitness stood at 0.718.
Regarding C11A C22G C34A G41A A70U, the yeast fitness was ≤ 0.5.
Turning to G12A U19A A20U A36U, the yeast fitness is ≤ 0.5.
The figure for C5U C29A is 0.569; for U8G G51C C60A it is ≤ 0.5; for A21G C33A G51A A57U A65U it is ≤ 0.5.
On to C4G C30G A40G A65C, for which the yeast fitness was ≤ 0.5.
With U13C C55U A65U, the yeast fitness is ≤ 0.5.
As for A15U C34A G39C A40C G56C C61G C62G G68C, the yeast fitness is 0.533.
For the variant G10U A69U, the yeast fitness was found to be 0.864.
With U19C C29G C31A, the yeast fitness is ≤ 0.5.
Turning to G6A G23A, the yeast fitness was found to be 0.877.
The figure for C27A C31U C33A A42U G67A is ≤ 0.5.
Regarding U32C C55U G67A, the yeast fitness was ≤ 0.5.
As to C24U U35C A70U, the yeast fitness was 0.541.
As to C5U U13A A15G G50C A57G, the yeast fitness worked out at 0.536.
Take U3C U47G: the yeast fitness came out at 0.7.
Take G9C U13C A20C: the yeast fitness turned out to be 0.706.
For C4G U7C A14C C30U A40U C49U, the yeast fitness is ≤ 0.5.
On to U8A G10A G67C A69U, for which the yeast fitness was ≤ 0.5.
As for U19C A20U A69U, the yeast fitness worked out at 1.05.
U2C G9C C24U U26G: the yeast fitness was ≤ 0.5.
With G18C U26A A45G C62G, the yeast fitness is 0.556.
In the case of U13A C22G C24G A36U A40C G51C, the yeast fitness stood at 0.548.
